Measured values taken from ChEMBL document CHEMBL1139399, “Synthesis and biological evaluation of glucuronide prodrugs of the histone deacetylase inhibitor CI-994 for application in selective cancer chemotherapy” (Bioorg Med Chem, 2008).
pIC50: −log10 of the molar value. Values after ≈ are worked out from the molar mass of the structure shown. Active and inactive are the calls of the source. The calls are words filed in the database; no cut-off is given here.

Legend:
[1] = Aqueous solubility in phosphate buffer at pH 7; format: physicochemical
Procedure, shortened: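 Solubility in 0.02 M phosphate buffer, pH 7; sample filtered through 0.45 µm filter, diluted in HPLC phase and quantified by HPLC (UV) against a calibration curve of 0.1–0.025 mg/mL prepared from a DMSO stock diluted in the same buffer.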

[2] = tested on: NCI-H661; test: Antiproliferative activity against human NCI-H661 cells after 48 hrs; format: functional, cell-based
Procedure, shortened: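 NCI-H661 NSCLC cells grown in RPMI 1640 + 10% FCS, 37 °C, 5% CO2; 4 × 10^3 cells/well seeded, grown 24 h, then exposed to compound for 48 h without β-glucuronidase. XTT labeling mixture added, further 4 h at 37 °C, absorbance read at 480 nm. Three experiments in triplicate; standard deviation shown.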

[3] = Stability in 0.02M phosphate buffer at pH 2.1 after 72 hrs; format: physicochemical; details: pH 2.1, 72 h
Procedure, shortened: (§1)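 Compounds held in 0.02 M phosphate buffer (pH 2.1 or pH 7 as per line) at 37 °C for 72 h; degradation followed by HPLC with UV detection.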

[4] = tested on: NCI-H661; test: Antiproliferative activity against human NCI-H661 cells after 48 hrs in presence of beta-glucuronidase; format: functional, cell-based; details: NCI-H661, 48 h
Procedure, shortened: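 NCI-H661 cells in RPMI 1640 + 10% FCS (37 °C, 5% CO2); E. coli β-glucuronidase added to culture medium at 40 U/ml. 4 × 10^3 cells/well plated 24 h before compound, 48 h treatment, then XTT added and 4 h further incubation at 37 °C; absorbance at 480 nm. Three experiments in triplicate, standard deviation shown.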

[5] = target: Histone deacetylase (Homo sapiens) (UniProt Q13547+O15379+Q9UBN7+Q92769+Q9UQL6+Q8WUI4+Q9BY41+Q96DB2+P56524+Q9UKV0+Q969S8); test: Inhibition of HDAC in human NCI-H661 cells assessed as histone H4 acetylation after 6 hrs in presence of beta-glucuronidase by Western blot analysis; format: cell-based
Procedure, shortened: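 NCI-H661 cells (5 × 10^5) exposed 6 h with β-glucuronidase (40 U/ml) in medium; compounds at 100 µM, TSA control 100 nM, DMSO 0.1%. Laemmli buffer lysis, sonication, SDS–PAGE; blots probed with rabbit polyclonal anti-acetyl-histone H4 (1/500), α-tubulin loading control (1/2000), HRP secondaries (1/5000), ECL detection.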

[6] = Stability in 0.02M phosphate buffer at pH 7 after 72 hrs; format: physicochemical; details: pH 7, 72 h; procedure, shortened: as §1
[7] = Stability in cell culture medium in presence of 10% foetal calf serum; format: ADME; details: cattle
Procedure, shortened: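 Incubation in cell culture medium supplemented with 10% foetal calf serum at 37 °C; solution monitored by HPLC (UV detection) over 72 h.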

CC(=O)Nc1ccc(C(=O)Nc2ccccc2N)cc1 [TACEDINALINE]
solubility [1]: 80 µg/mL (≈ 297 µM)
pIC50 ([2]; NCI-H661, 48 h): 4.70

CC(=O)Nc1ccc(C(=O)Nc2ccccc2NC(=O)O[C@@H]2O[C@H](C(=O)O)[C@@H](O)[C@H](O)[C@H]2O)cc1
solubility [1]: 1000 µg/mL (≈ 2040 µM)
Stability [3]: Stable
Activity [2]: inactive
pIC50 [4]: 4.70
Activity [5]: Active
Stability [6]: Stable
Stability [7]: Stable

CC(=O)Nc1ccc(C(=O)Nc2ccccc2NC(=O)OCc2ccc(O[C@@H]3O[C@H](C(=O)O)[C@@H](O)[C@H](O)[C@H]3O)c([N+](=O)[O-])c2)cc1
solubility [1]: 1000 µg/mL (≈ 1560 µM)
Stability [3]: Stable
Activity [2]: inactive
pIC50 [4]: 4.70
Activity [5]: Active
Stability [6]: Stable
Stability [7]: Stable
